Measured values gathered from unrelated publications.
Each line is one published result; the experiments were not run side by side.
Target: Serine/threonine-protein kinase N2 (PKN2, Homo sapiens, UniProt Q16513)

SMILES | test | conditions | endpoint | value
O=C(Nc1cnn(-c2csc(C(=O)NC3COC3)c2)c1)Nc1c(F)cccc1Cl | enzyme activity, inhibitor | 5 µM | remaining activity | 105%
O=C1Nc2ccc(Cl)cc2C1=Cc1cc(Cl)c(O)c(Cl)c1 | cell-free assay | 0.5 µM | remaining signal | 114%
CN1CC(Oc2cnc(C#N)cc2-c2ccn3nc(NC(=O)C4CC4)cc3c2)C1 | enzyme activity, inhibitor | 1 µM | inhibition | 15%
CC1=C(C#N)[C@@H](c2ccc3[nH]nc(C)c3c2)C(C#N)=C(c2ccc(Cl)cc2)N1 | cell-free assay, competition with immobilised ligand | 1 µM | remaining binding | 74.6%
COc1cc(Nc2cnc(C#N)c(O[C@H](C)CN(C)C)n2)ncc1-c1cnn(C)c1 | enzyme activity, inhibitor, radiometric | 1 µM | remaining activity | 87%
CC(C)(C)c1nc(-c2cccc(NS(=O)(=O)c3c(F)cccc3F)c2F)c(-c2ccnc(N)n2)s1 | enzyme activity, inhibitor, radiometric | 1 µM | remaining activity | 78%
CCS(=O)(=O)c1cc2cc(C[C@@](O)(CC(C)(C)c3ccc(F)cc3C(N)=O)C(F)(F)F)[nH]c2cn1 | cell-free assay, competition with immobilised ligand | 1 µM | remaining binding | 85%
COc1cc(Cl)c(C(=O)N[C@@H](CN[C@H]2CC[C@@H](N)CC2)Cc2ccc(C#N)cc2)cc1-c1ccc(CN[C@H](C)c2ccc(C)cc2)o1 | enzyme activity, inhibitor | 1 µM | remaining activity | 102%
CCCOc1ccc(OC)c(F)c1C(=O)c1ccc(C(=O)N[C@@H]2CNC[C@H]2NC(=O)c2ccc3[nH]ncc3c2)cc1 | enzyme activity, inhibitor | 10 µM | remaining activity | -1%
CN1CCC2(CC1)NC(=O)c1c(c3ccc(Cl)c(Cl)c3n1C)C2C#N (racemic) | thermal stability, DSF | 10 µM | ΔTm | 2.5 °C
COc1cc(-c2cc(-c3ccc(N4CCNCC4)cc3)cnc2C)cc(OC)c1OC | enzyme activity, inhibitor | 0.1 µM | inhibition | 4%
CCN(CC)CCNC(=O)c1c(C)[nH]c(/C=C2\C(=O)Nc3ccc(F)cc32)c1C | enzyme activity, inhibitor | 10 µM | inhibition | 69%
O=C(Nc1cnc(Oc2ccc(F)cc2)nc1)N1CCc2ncccc2[C@@H]1c1ccc(F)cc1 | cell-free assay, competition with immobilised ligand | 1 µM | remaining binding | 78%
Nc1nc(NC2CCCCC2)sc1C(=O)c1ccccc1 | enzyme activity, inhibitor | 10 µM | remaining activity | 98%
O=C(Nc1cccnn1)N1CCC(=Cc2cccc(Oc3ccc(C(F)(F)F)cn3)c2)CC1 | cell-free assay, competition with immobilised ligand | 1 µM | remaining binding | 100%
COc1cccc2c(NCc3ccccc3)nc(-n3c(N)nc4ccccc43)nc12 | target engagement in cells, inhibitor, chemoproteomics | 20 mM | inhibition | -3.6%
CO[C@H]1CC[C@H](CNc2ccc(S(=O)(=O)NC(=O)c3ccc(N4CCN(CC5=C(c6ccc(Cl)cc6)CC(C)(C)CC5)CC4)cc3Oc3cnc4[nH]ccc4c3)cc2[N+](=O)[O-])CC1 | cell-free assay, competition with immobilised ligand | 1 µM | remaining binding | 97%
Cc1ccc(NC(=O)c2ccc(CN3CCN(C)CC3)cc2)cc1Nc1nc(-c2cccnc2)cs1 | cell-free assay | 0.5 µM | remaining signal | 108%
CNC(=O)c1cc(Oc2ccc(NC(=O)Nc3ccc(Cl)c(C(F)(F)F)c3)cc2)ccn1 | enzyme activity, inhibitor | 10 µM | inhibition | 20%
COc1ccc2c(O[C@@H]3C[C@H]4C(=O)N[C@]5(C(=O)O)CC5/C=C\CCCCC[C@H](NC(=O)OC5CCCC5)C(=O)N4C3)cc(-c3csc(NC(=O)C(C)C)n3)nc2c1C (some centres unmarked) | cell-free assay, competition with immobilised ligand | 1 µM | remaining binding | 67%
